Tested on: U2OS
Experiment: Multiplex assay against U2OS
Assay type: toxicity, cell-based
Details: human
Outline: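 At seeding, live cells were stained with Hoechst33342, BioTracker Green Microtubule Cytoskeleton Dye, MitoTracker Red and Annexin V Alexa Fluor 680. After compound addition they were imaged on a CQ1 microscope at 37°C and 5% CO2, and CellPathfinder machine-learning gating sorted them into Hoechst high-intensity objects or normal cells, with normal cells further split into healthy, pyknosed or fragmented nuclei and pyknosed cells into mitotic or apoptotic. Tubulin, mitochondrial-mass and membrane-permeability phenotypes are given as per cents of cells with healthy nuclei.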

[1] = 12 h, 1 µM, compound concentration 1 uM, replicate 1
[2] = 12 h, 1 µM, compound concentration 1 uM, replicate 2
[3] = 12 h, 10 µM, compound concentration 10 uM, replicate 1
[4] = 12 h, 10 µM, compound concentration 10 uM, replicate 2
[5] = 24 h, 1 µM, compound concentration 1 uM, replicate 1
[6] = 24 h, 1 µM, compound concentration 1 uM, replicate 2
[7] = 24 h, 10 µM, compound concentration 10 uM, replicate 1
[8] = 24 h, 10 µM, compound concentration 10 uM, replicate 2
[9] = 48 h, 1 µM, compound concentration 1 uM, replicate 1
[10] = 48 h, 1 µM, compound concentration 1 uM, replicate 2
[11] = 48 h, 10 µM, compound concentration 10 uM, replicate 1
[12] = 48 h, 10 µM, compound concentration 10 uM, replicate 2

Structure (SMILES): O=C1[C@H](Cc2ccc(O)cc2)N2C(=O)CCN(C(=O)NCc3ccccc3)[C@H]2CN1Cc1cccc2ccccc12
- Population Apoptotic (%) [1]: 91%
- Population Fragmented Nuclei (%) [1]: 13%
- Population Healthy Nuclei (%) [1]: 74%
- Population Hoechst High Intensity Objects (%) [1]: 4%
- Population Membrane Permeable-Phenotype (%) [1]: 4%
- Population Mitochondria Different-Phenotype (%) [1]: 1%
- Population Mitotic Cells (%) [1]: 8%
- Population Normal (%) [1]: 96%
- Population Pyknosed Nuclei (%) [1]: 12%
- Population Tubulin-Different-Phenotype (%) [1]: 1%
- Total Cell Count [1]: 200
- Population Apoptotic (%) [2]: 84%
- Population Fragmented Nuclei (%) [2]: 21%
- Population Healthy Nuclei (%) [2]: 66%
- Population Hoechst High Intensity Objects (%) [2]: 0%
- Population Membrane Permeable-Phenotype (%) [2]: 5%
- Population Mitochondria Different-Phenotype (%) [2]: 8%
- Population Mitotic Cells (%) [2]: 15%
- Population Normal (%) [2]: 99%
- Population Pyknosed Nuclei (%) [2]: 11%
- Population Tubulin-Different-Phenotype (%) [2]: 4%
- Total Cell Count [2]: 113
- Population Apoptotic (%) [3]: 60%
- Population Fragmented Nuclei (%) [3]: 32%
- Population Healthy Nuclei (%) [3]: 50%
- Population Hoechst High Intensity Objects (%) [3]: 3%
- Population Membrane Permeable-Phenotype (%) [3]: 55%
- Population Mitochondria Different-Phenotype (%) [3]: 35%
- Population Mitotic Cells (%) [3]: 40%
- Population Normal (%) [3]: 96%
- Population Pyknosed Nuclei (%) [3]: 17%
- Population Tubulin-Different-Phenotype (%) [3]: 55%
- Total Cell Count [3]: 207
- Population Apoptotic (%) [4]: 72%
- Population Fragmented Nuclei (%) [4]: 19%
- Population Healthy Nuclei (%) [4]: 67%
- Population Hoechst High Intensity Objects (%) [4]: 6%
- Population Membrane Permeable-Phenotype (%) [4]: 38%
- Population Mitochondria Different-Phenotype (%) [4]: 47%
- Population Mitotic Cells (%) [4]: 27%
- Population Normal (%) [4]: 93%
- Population Pyknosed Nuclei (%) [4]: 13%
- Population Tubulin-Different-Phenotype (%) [4]: 43%
- Total Cell Count [4]: 88
- Population Apoptotic (%) [5]: 80%
- Population Fragmented Nuclei (%) [5]: 13%
- Population Healthy Nuclei (%) [5]: 73%
- Population Hoechst High Intensity Objects (%) [5]: 2%
- Population Membrane Permeable-Phenotype (%) [5]: 4%
- Population Mitochondria Different-Phenotype (%) [5]: 1%
- Population Mitotic Cells (%) [5]: 19%
- Population Normal (%) [5]: 97%
- Population Pyknosed Nuclei (%) [5]: 13%
- Population Tubulin-Different-Phenotype (%) [5]: 2%
- Total Cell Count [5]: 242
- Population Apoptotic (%) [6]: 88%
- Population Fragmented Nuclei (%) [6]: 14%
- Population Healthy Nuclei (%) [6]: 71%
- Population Hoechst High Intensity Objects (%) [6]: 1%
- Population Membrane Permeable-Phenotype (%) [6]: 7%
- Population Mitochondria Different-Phenotype (%) [6]: 5%
- Population Mitotic Cells (%) [6]: 11%
- Population Normal (%) [6]: 98%
- Population Pyknosed Nuclei (%) [6]: 14%
- Population Tubulin-Different-Phenotype (%) [6]: 4%
- Total Cell Count [6]: 127
- Population Apoptotic (%) [7]: 65%
- Population Fragmented Nuclei (%) [7]: 34%
- Population Healthy Nuclei (%) [7]: 42%
- Population Hoechst High Intensity Objects (%) [7]: 3%
- Population Membrane Permeable-Phenotype (%) [7]: 25%
- Population Mitochondria Different-Phenotype (%) [7]: 23%
- Population Mitotic Cells (%) [7]: 34%
- Population Normal (%) [7]: 96%
- Population Pyknosed Nuclei (%) [7]: 22%
- Population Tubulin-Different-Phenotype (%) [7]: 25%
- Total Cell Count [7]: 214
- Population Apoptotic (%) [8]: 85%
- Population Fragmented Nuclei (%) [8]: 29%
- Population Healthy Nuclei (%) [8]: 54%
- Population Hoechst High Intensity Objects (%) [8]: 5%
- Population Membrane Permeable-Phenotype (%) [8]: 36%
- Population Mitochondria Different-Phenotype (%) [8]: 38%
- Population Mitotic Cells (%) [8]: 14%
- Population Normal (%) [8]: 94%
- Population Pyknosed Nuclei (%) [8]: 16%
- Population Tubulin-Different-Phenotype (%) [8]: 42%
- Total Cell Count [8]: 91
- Population Apoptotic (%) [9]: 81%
- Population Fragmented Nuclei (%) [9]: 15%
- Population Healthy Nuclei (%) [9]: 73%
- Population Hoechst High Intensity Objects (%) [9]: 3%
- Population Membrane Permeable-Phenotype (%) [9]: 2%
- Population Mitochondria Different-Phenotype (%) [9]: 2%
- Population Mitotic Cells (%) [9]: 18%
- Population Normal (%) [9]: 96%
- Population Pyknosed Nuclei (%) [9]: 11%
- Population Tubulin-Different-Phenotype (%) [9]: 3%
- Total Cell Count [9]: 326
- Population Apoptotic (%) [10]: 95%
- Population Fragmented Nuclei (%) [10]: 16%
- Population Healthy Nuclei (%) [10]: 67%
- Population Hoechst High Intensity Objects (%) [10]: 5%
- Population Membrane Permeable-Phenotype (%) [10]: 3%
- Population Mitochondria Different-Phenotype (%) [10]: 0%
- Population Mitotic Cells (%) [10]: 4%
- Population Normal (%) [10]: 94%
- Population Pyknosed Nuclei (%) [10]: 15%
- Population Tubulin-Different-Phenotype (%) [10]: 5%
- Total Cell Count [10]: 168
- Population Apoptotic (%) [11]: 82%
- Population Fragmented Nuclei (%) [11]: 37%
- Population Healthy Nuclei (%) [11]: 43%
- Population Hoechst High Intensity Objects (%) [11]: 5%
- Population Membrane Permeable-Phenotype (%) [11]: 28%
- Population Mitochondria Different-Phenotype (%) [11]: 16%
- Population Mitotic Cells (%) [11]: 17%
- Population Normal (%) [11]: 94%
- Population Pyknosed Nuclei (%) [11]: 19%
- Population Tubulin-Different-Phenotype (%) [11]: 19%
- Total Cell Count [11]: 252
- Population Apoptotic (%) [12]: 81%
- Population Fragmented Nuclei (%) [12]: 33%
- Population Healthy Nuclei (%) [12]: 46%
- Population Hoechst High Intensity Objects (%) [12]: 4%
- Population Membrane Permeable-Phenotype (%) [12]: 22%
- Population Mitochondria Different-Phenotype (%) [12]: 20%
- Population Mitotic Cells (%) [12]: 18%
- Population Normal (%) [12]: 95%
- Population Pyknosed Nuclei (%) [12]: 20%
- Population Tubulin-Different-Phenotype (%) [12]: 18%
- Total Cell Count [12]: 111
